According to ChEMBL document CHEMBL4020760, “Discovery of a Small Molecule Probe That Post-Translationally Stabilizes the Survival Motor Neuron Protein for the Treatment of Spinal Muscular Atrophy” (J Med Chem, 2017):
Calls of active or inactive are those of the source. The calls are words filed in the database; no cut-off is given here.

Key:
Liver = assay: Half life in human liver microsomes; assay type: ADME, microsome
Method in brief: (§1)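 Compound stability in mouse and human liver microsomes, expressed as half-life in min.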

[1] = target: Survival motor neuron protein (Homo sapiens) (UniProt Q16637); assay: Stabilization of SMN protein in 3813T fibroblasts derived from human SMA patient assessed as increase in SMN protein level after 48 hrs by SDS-PAGE and immunoblot
Survival motor neuron protein (Homo sapiens), sequence (Q16637 whole entry): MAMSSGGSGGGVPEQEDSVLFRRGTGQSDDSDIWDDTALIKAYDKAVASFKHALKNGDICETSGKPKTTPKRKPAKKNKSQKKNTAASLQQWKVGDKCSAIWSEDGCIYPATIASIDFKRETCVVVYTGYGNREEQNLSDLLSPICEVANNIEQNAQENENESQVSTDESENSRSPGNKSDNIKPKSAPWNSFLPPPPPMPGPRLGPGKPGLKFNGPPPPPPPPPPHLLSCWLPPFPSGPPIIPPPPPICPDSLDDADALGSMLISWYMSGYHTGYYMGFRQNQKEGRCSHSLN

[2] = target: Survival motor neuron protein (Homo sapiens) (UniProt Q16637); assay: Stabilization of human SMN protein expressed in HEK293 cells expressing SMN2 promoter after 24 hrs by luciferase reporter gene assay relative to control; assay type: cell-based
Method in brief: (§2)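 SMN2-luc reporter cells seeded at 25,000/well overnight, then treated 24 h with six doses (3-fold serial dilutions, top final 10 or 30 μM), 0.1% DMSO. Firefly and Renilla luciferase read by dual-luciferase assay, normalized to DMSO as percent; EC50 and maximal activation from curves. Mean ± SEM, ≥3 trials.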

[3] = target: Survival motor neuron protein (Homo sapiens) (UniProt Q16637); assay: Stabilization of human SMN protein expressed in HEK293 cells at 10 to 30 uM after 24 hrs by luciferase reporter gene assay; assay type: cell-based; method in brief: as §2
[4] = target: Survival motor neuron protein (Homo sapiens) (UniProt Q16637); assay: Stabilization of SMN protein in 3813T fibroblasts derived from human SMA patient assessed as increase in SMN protein level after 48 hrs by SDS-PAGE and immunoblot
Method in brief: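 hTERT-immortalized SMA patient 3813T fibroblasts seeded at 6000/well, next day dosed for 48 h at indicated concentrations, 0.1% DMSO. Lysed in boiling buffer (150 mM NaCl, 10 mM Tris pH 8.0, 2% SDS), run on 10% SDS-PAGE, SMN immunoblotted, normalized to tubulin or actin as fold over DMSO; one-way ANOVA with Dunnett.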

Brain [5] = assay: Tmax in mouse brain at 20 mg/kg, po; assay type: ADME, organism-based; settings: in vivo
[6] = target: Survival motor neuron protein (Homo sapiens) (UniProt Q16637); assay: Stabilization of human SMN protein expressed in HEK293 cells expressing SMN2 promoter assessed as additive effect on SMN stabilization in presence of 0.1: 0.1 to 10:10 ratio of LDN-75654 to compound after 24 hrs by luciferase reporter gene assay; assay type: cell-based
Method in brief: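 SMN2 reporter cells exposed 24 h to the two compounds alone or combined at constant ratio, DMSO held at 0.2%, and SMN-luc read. Theoretical additive effect taken as the sum of the single-agent activities.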

Oryctolagus cuniculus = species: Oryctolagus cuniculus; assay: Effect on proteasome in rabbit reticulocyte lysates assessed as MBP-HPV-16 E6-mediated p53 degradation at 10 and 30 uM incubated for 30 mins prior to MBP-E6 addition by Western blot analysis
Method in brief: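 Purified p53 and MBP-HPV16 E6. E6 (0.1 μM) or buffer then added for 2 h at 25 °C, stopped at 75 °C. p53 read by 10% SDS-PAGE/Western (PAb1801).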

Brain [7] = assay: Half life in mouse brain at 20 mg/kg, ip; assay type: ADME, organism-based; settings: in vivo
[8] = Half life in mouse liver microsomes; assay type: ADME, microsome; settings: liver microsomes; method in brief: as §1
[9] = target: Voltage-gated inwardly rectifying potassium channel KCNH2 (Homo sapiens, UniProt Q12809); assay: Inhibition of human ERG at 10 uM
Voltage-gated inwardly rectifying potassium channel KCNH2, sequence (Q12809 whole entry): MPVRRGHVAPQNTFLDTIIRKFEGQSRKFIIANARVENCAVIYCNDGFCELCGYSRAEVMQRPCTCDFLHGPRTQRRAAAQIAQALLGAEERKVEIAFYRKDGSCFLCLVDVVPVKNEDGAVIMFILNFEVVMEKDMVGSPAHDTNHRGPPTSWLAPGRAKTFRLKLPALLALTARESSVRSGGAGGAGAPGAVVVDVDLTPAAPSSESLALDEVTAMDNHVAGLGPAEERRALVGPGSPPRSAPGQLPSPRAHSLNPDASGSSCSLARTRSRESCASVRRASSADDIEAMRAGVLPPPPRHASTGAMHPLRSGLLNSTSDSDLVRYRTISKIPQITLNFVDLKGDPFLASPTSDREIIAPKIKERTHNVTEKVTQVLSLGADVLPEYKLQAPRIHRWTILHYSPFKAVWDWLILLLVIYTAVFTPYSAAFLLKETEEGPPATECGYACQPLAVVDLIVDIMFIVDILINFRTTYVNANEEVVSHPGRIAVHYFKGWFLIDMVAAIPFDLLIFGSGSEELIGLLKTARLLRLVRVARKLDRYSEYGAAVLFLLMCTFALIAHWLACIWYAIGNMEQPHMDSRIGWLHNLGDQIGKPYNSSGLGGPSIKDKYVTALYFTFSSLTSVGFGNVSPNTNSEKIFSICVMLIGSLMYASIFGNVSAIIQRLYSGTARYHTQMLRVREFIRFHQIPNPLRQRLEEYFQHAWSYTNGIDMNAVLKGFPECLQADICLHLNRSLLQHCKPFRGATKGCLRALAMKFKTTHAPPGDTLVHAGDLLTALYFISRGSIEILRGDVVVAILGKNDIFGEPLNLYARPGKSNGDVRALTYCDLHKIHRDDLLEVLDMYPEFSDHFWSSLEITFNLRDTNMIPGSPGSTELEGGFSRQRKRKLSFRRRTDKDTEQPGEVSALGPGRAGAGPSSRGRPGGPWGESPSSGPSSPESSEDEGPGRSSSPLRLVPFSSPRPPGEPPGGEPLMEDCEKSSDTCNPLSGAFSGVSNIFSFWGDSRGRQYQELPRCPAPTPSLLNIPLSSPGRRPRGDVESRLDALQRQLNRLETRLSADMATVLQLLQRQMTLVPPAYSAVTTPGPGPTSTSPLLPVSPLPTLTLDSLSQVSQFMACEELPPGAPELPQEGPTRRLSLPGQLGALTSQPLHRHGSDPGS

HEK293 [10] = assay: Effect on luciferase expression in human HEK293 cells expressing SV40 promoter at 10 to 30 uM after 24 hrs by luciferase reporter gene assay; assay type: ADME, cell-based; settings: hek293, 24 h
Brain [11] = assay: Tmax in mouse brain at 20 mg/kg, ip; assay type: ADME, organism-based; settings: in vivo
Plasma [12] = assay: Half life in mouse plasma at 20 mg/kg, ip; assay type: ADME, organism-based; settings: in vivo
HEK293 [13] = assay: Effect on human luciferase-tagged SMN mRNA expressed in HEK293 cells assessed as SMN exon 7 included transcript at 1 and 10 uM after 24 hrs by qRT-PCR relative to GAPDH mRNA expression; assay type: cell-based
Method in brief: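 SMN2-luciferase reporter cells treated with compound; total RNA isolated with Trizol, DNase I treated and reverse transcribed. SYBR Green qPCR for SMN exon 7-included and full-length transcripts, with GAPDH as reference.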

Plasma [14] = assay: Half life in mouse plasma at 20 mg/kg, po; assay type: ADME, organism-based; settings: in vivo
CYP2D6 = CYP2D6 (Homo sapiens, UniProt P10635); assay: Inhibition of CYP2D6 (unknown origin) at 10 uM; assay type: ADME
CYP2D6, sequence (P10635 whole entry): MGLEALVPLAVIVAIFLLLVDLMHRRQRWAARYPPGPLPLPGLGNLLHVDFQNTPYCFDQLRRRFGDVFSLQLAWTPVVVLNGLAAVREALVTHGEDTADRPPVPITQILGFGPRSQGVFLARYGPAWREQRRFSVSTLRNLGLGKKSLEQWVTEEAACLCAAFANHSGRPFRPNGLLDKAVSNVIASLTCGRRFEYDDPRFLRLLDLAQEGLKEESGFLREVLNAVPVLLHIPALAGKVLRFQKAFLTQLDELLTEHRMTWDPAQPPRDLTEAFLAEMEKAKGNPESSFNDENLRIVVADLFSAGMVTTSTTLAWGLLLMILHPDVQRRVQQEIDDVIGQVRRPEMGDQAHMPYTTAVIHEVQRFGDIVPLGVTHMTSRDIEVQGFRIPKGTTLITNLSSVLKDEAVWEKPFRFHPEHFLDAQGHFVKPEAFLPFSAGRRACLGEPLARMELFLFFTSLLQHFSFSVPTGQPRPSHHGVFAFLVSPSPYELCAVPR

HEK293 [15] = assay: Effect on basal level of polyubiquitinated protein in HEK293 cells at 1 and 10 uM incubated for 2 hrs by SDS-PAGE analysis; assay type: cell-based; settings: human, hek293, 2 h
Method in brief: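 HEK293 cells pretreated 2 h with test compound or MG-132 (1 and 10 μM), then DMSO or cycloheximide (10 μM) added and incubated a further 6 h; final DMSO 0.2%. Lysates run on 4–15% gradient SDS-PAGE; anti-ubiquitin blot for polyubiquitinated proteins, tubulin as loading control.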

SH-SY5Y = assay: Cytotoxicity against human SH-SY5Y cells assessed as reduction in cell viability at 100 times EC50 concentration after 48 hrs by CellTiter 96 AQueous one solution cell proliferation assay; assay type: cell-based
Method in brief: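 SH-SY5Y cells seeded at 10,000/well, next day treated with graded compound doses in duplicate for 48 h, 0.2% DMSO constant; CellTiter 96 AQueous One reagent added for the last 4 h; cycloheximide 200 ng/mL as toxicity control.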

Brain [16] = assay: Half life in mouse brain at 20 mg/kg, po; assay type: ADME, organism-based; settings: in vivo
Plasma [17] = assay: Tmax in mouse plasma at 20 mg/kg, po; assay type: ADME, organism-based; settings: in vivo
Plasma [18] = assay: Cmax in mouse plasma at 20 mg/kg, po; assay type: ADME, organism-based; parameters: dose 20 mg/kg, route oral; settings: in vivo
Plasma [19] = assay: AUC (0 to 24 hrs) in mouse plasma at 20 mg/kg, ip; assay type: ADME, organism-based; parameters: dose 20 mg/kg, time < 24 hr, route intraperitoneal; settings: in vivo
[20] = target: Survival motor neuron protein (Homo sapiens) (UniProt Q16637); assay: Stabilization of SMN protein in 3813T fibroblasts derived from human SMA patient assessed as increase in SMN protein level at 2 uM after 48 hrs by SDS-PAGE and immunoblot
Plasma [21] = assay: Half life in mouse plasma after 60 mins; assay type: ADME, cell-free; settings: 1 h
Plasma [22] = assay: AUC (0 to 24 hrs) in mouse plasma at 20 mg/kg, po; assay type: ADME, organism-based; parameters: dose 20 mg/kg, time < 24 hr, route oral; settings: in vivo
[23] = AUC (0 to 24 hrs) in mouse brain at 20 mg/kg, ip; assay type: ADME, organism-based; parameters: time < 24 hr, dose 20 mg/kg, route intraperitoneal
Plasma [24] = assay: Cmax in mouse plasma at 20 mg/kg, ip; assay type: ADME, organism-based; parameters: dose 20 mg/kg, route intraperitoneal; settings: in vivo
Plasma [25] = assay: Tmax in mouse plasma at 20 mg/kg, ip; assay type: ADME, organism-based; settings: in vivo

Q: Which t1/2 (Liver) does the source give for `O=C(Nc1ncc(C2(O)CCC2)s1)c1ccc(F)c(Cl)c1` here?
A: > 2 h

Q: What about the Activity [1] of the same compound?
A: Dose-dependent effect

Q: What about the Activity [2] of the same compound?
A: 190%

Q: And the Activity [3]?
A: Active

Q: And the Activity [4]?
A: Dose-dependent effect

Q: And the Tmax (Brain [5])?
A: 0.5 h

Q: And the Activity [6]?
A: inactive

Q: What about the Activity (Oryctolagus cuniculus) of the same compound?
A: inactive

Q: What about the t1/2 (Brain [7]) of the same compound?
A: 1.9 h

Q: And the half-life [8]?
A: 0.65 h

Q: What about the “inhibition (INH)” value [9] of the same compound?
A: Not Active

Q: What about the Activity (HEK293 [10]) of the same compound?
A: Non-Toxic

Q: What about the Tmax (Brain [11]) of the same compound?
A: 0.5 h

Q: What about the t1/2 (Plasma [12]) of the same compound?
A: 2.2 h

Q: What about the Activity (HEK293 [13]) of the same compound?
A: inactive

Q: And the t1/2 (Plasma [14])?
A: 3.4 h

Q: And the inhibition at 10 µM (CYP2D6)?
A: < 50%

Q: And the Activity (HEK293 [15])?
A: Non-Toxic

Q: And the Activity (SH-SY5Y)?
A: Non-Toxic

Q: And the t1/2 (Brain [16])?
A: 2.8 h

Q: What about the Tmax (Plasma [17]) of the same compound?
A: 0.5 h

Q: And the Cmax (Plasma [18])?
A: 286 ng/mL

Q: What about the AUC (Plasma [19]) of the same compound?
A: 34291 ng·h/mL

Q: What about the fold change (FC) [20] of the same compound?
A: 2

Q: And the t1/2 (Plasma [21])?
A: 5.43 h

Q: And the AUC (Plasma [22])?
A: 1641 ng·h/mL

Q: What about the AUC(0-t) at 24 h [23] of the same compound?
A: 51300 ng·h/mL

Q: What about the Cmax (Plasma [24]) of the same compound?
A: 7660 ng/mL

Q: What about the Tmax (Plasma [25]) of the same compound?
A: 0.5 h
